Laboratory results reported in ChEMBL document CHEMBL1914420, “Investigation of the pyrazinones as PDE5 inhibitors: evaluation of regioisomeric projections into the solvent region” (Bioorg Med Chem Lett, 2011).

Legend:
[1] = target: T1, Adenosine receptor A1 (Homo sapiens, UniProt P30542); test: Inhibition of adenosine A1 receptor
T1 sequence (P30542 whole entry): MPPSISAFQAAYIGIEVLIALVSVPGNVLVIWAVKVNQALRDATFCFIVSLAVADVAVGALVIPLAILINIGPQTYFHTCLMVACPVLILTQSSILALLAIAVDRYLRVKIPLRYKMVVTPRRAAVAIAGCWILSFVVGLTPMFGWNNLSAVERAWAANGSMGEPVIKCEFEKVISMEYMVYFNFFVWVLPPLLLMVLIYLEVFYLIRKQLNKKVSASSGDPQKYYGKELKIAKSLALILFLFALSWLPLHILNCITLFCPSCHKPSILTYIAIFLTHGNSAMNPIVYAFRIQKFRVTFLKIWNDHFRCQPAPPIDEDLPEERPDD

[2] = target: Acetylcholinesterase (Homo sapiens, UniProt P22303); test: Inhibition of acetylcholinesterase
[3] = target: 3',5'-cyclic-AMP phosphodiesterase 4A (Homo sapiens, UniProt P27815); test: Inhibition of PDE4A
[4] = Metabolic stability in human liver microsomes assessed as compound remaining after 1 hr; assay type: ADME, Microsome; conditions: read-out: Stability
Summary of the method: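 Human liver microsomes; percent parent compound remaining after 1 h incubation.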

[5] = target: Dual specificity calcium/calmodulin-dependent 3',5'-cyclic nucleotide phosphodiesterase 1C (Homo sapiens, UniProt Q14123); test: Inhibition of PDE1C
[6] = Oral bioavailability in rat at 2 mg/kg; assay type: ADME, organism-based; conditions: in vivo
[7] = Volume of distribution in rat; assay type: ADME, organism-based; conditions: in vivo
[8] = Selectivity ratio of IC50 for PDE11 to IC50 for PDE5
Summary of the method: (§1)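 Fold selectivity calculated as PDE11 IC50/PDE5 IC50 or PDE6 IC50/PDE5 IC50, with IC50 values in nM.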

[9] = target: 3',5'-cyclic-AMP phosphodiesterase 7B (Homo sapiens, UniProt Q9NP56); test: Inhibition of PDE7B
[10] = Volume of distribution in dog; assay type: ADME, organism-based, Canis lupus familiaris; conditions: in vivo
Summary of the method: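 Volume of distribution expressed in L/kg.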

[11] = target: High affinity 3',5'-cyclic-AMP phosphodiesterase 7A (Homo sapiens, UniProt Q13946); test: Inhibition of PDE7A
[12] = target: CYP2D6 (Homo sapiens, UniProt P10635); test: Inhibition of CYP2D6 at 3 uM; assay type: ADME
[13] = Inhibition of PDE9
[14] = target: 3',5'-cyclic-AMP phosphodiesterase 4B (Homo sapiens, UniProt Q07343); test: Inhibition of PDE4B
[15] = target: cGMP-inhibited 3',5'-cyclic phosphodiesterase 3A (Homo sapiens, UniProt Q14432); test: Inhibition of PDE3A
[16] = Inhibition of PDE10
[17] = Inhibition of PDE2
[18] = Clearance in rat at 2 mg/kg at pH 5; assay type: ADME, organism-based; design: dose 2 mg/kg; conditions: in vivo
[19] = target: Dual specificity calcium/calmodulin-dependent 3',5'-cyclic nucleotide phosphodiesterase 1B (Homo sapiens, UniProt Q01064); test: Inhibition of PDE1B
[20] = target: High affinity cAMP-specific and IBMX-insensitive 3',5'-cyclic phosphodiesterase 8B (Homo sapiens, UniProt O95263); test: Inhibition of PDE8B
[21] = target: CYP2C9 (Homo sapiens, UniProt P11712); test: Inhibition of CYP2C9 at 3 uM; assay type: ADME
[22] = target: Dual specificity calcium/calmodulin-dependent 3',5'-cyclic nucleotide phosphodiesterase 1A (Homo sapiens, UniProt P54750); test: Inhibition of PDE1A
[23] = organism: Rattus norvegicus; test: Unbound volume of distribution in rat; assay type: ADME, organism-based; conditions: in vivo
[24] = target: 3',5'-cyclic-AMP phosphodiesterase 4C (Homo sapiens, UniProt Q08493); test: Inhibition of PDE4C
[25] = Clearance in dog at 2 mg/kg; assay type: ADME, organism-based, Canis lupus familiaris; design: dose 2 mg/kg; conditions: in vivo
Summary of the method: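 Clearance in mL/min/kg after a 2 mpk dose (n = 3) in vehicle 70% PEG400/20% 0.05 M citrate buffer/10% ethanol, pH 5.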

[26] = target: cGMP-specific 3',5'-cyclic phosphodiesterase (Homo sapiens, UniProt O76074); test: Inhibition of PDE5
[27] = tested on: Rattus norvegicus; test: Antihypertensive activity in spontaneous hypertensive rat assessed as reduction in systolic blood pressure at 20 mg/kg measured after 24 hrs; assay type: functional, Artery
[28] = Selectivity ratio of IC50 for PDE6 to IC50 for PDE5; summary of the method: as §1
[29] = Solubility of the compound at pH 6.5; assay type: physicochemical; conditions: buffer
[30] = target: CYP3A4 (Homo sapiens, UniProt P08684); test: Inhibition of CYP3A4 at 3 uM; assay type: ADME
[31] = target: cGMP-inhibited 3',5'-cyclic phosphodiesterase 3B (Homo sapiens, UniProt Q13370); test: Inhibition of PDE3B
[32] = target: High affinity cAMP-specific and IBMX-insensitive 3',5'-cyclic phosphodiesterase 8A (Homo sapiens, UniProt O60658); test: Inhibition of PDE8A

Chain of Acetylcholinesterase (P22303 whole entry): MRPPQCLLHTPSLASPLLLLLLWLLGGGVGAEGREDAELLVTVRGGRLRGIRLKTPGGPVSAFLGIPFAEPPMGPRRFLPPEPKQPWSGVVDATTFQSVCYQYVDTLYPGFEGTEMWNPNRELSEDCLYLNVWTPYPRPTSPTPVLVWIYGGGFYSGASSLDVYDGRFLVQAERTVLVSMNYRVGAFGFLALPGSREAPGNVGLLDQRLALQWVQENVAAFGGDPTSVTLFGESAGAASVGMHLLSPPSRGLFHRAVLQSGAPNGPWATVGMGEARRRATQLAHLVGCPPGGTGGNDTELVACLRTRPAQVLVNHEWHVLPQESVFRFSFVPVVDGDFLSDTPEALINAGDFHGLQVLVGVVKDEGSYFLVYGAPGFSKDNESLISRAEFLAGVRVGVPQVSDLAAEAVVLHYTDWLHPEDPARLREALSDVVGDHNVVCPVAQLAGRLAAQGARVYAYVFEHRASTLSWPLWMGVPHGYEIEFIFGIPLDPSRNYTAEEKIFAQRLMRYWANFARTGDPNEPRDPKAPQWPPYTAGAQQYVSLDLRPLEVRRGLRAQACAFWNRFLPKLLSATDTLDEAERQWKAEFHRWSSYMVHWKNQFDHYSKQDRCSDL
Chain of Dual specificity calcium/calmodulin-dependent 3',5'-cyclic nucleotide phosphodiesterase 1C (Q14123 whole entry): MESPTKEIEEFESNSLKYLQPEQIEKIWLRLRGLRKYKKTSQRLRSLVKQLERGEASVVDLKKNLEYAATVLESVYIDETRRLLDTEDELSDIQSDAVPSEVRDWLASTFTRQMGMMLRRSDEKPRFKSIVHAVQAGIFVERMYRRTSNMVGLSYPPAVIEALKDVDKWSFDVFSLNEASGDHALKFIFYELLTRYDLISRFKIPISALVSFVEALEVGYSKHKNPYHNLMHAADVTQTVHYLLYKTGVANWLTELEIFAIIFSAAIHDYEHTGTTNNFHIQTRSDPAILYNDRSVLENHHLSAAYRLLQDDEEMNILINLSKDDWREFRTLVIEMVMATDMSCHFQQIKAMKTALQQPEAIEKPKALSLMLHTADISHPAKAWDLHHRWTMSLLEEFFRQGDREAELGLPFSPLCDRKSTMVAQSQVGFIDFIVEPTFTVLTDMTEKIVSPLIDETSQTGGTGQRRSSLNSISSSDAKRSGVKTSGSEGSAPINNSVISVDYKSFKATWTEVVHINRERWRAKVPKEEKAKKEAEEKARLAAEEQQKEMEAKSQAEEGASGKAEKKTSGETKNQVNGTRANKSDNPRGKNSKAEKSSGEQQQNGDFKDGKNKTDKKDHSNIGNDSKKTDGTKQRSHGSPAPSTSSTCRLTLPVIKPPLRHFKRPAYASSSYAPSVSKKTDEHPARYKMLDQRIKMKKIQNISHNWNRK
Chain of cGMP-inhibited 3',5'-cyclic phosphodiesterase 3B (Q13370 whole entry): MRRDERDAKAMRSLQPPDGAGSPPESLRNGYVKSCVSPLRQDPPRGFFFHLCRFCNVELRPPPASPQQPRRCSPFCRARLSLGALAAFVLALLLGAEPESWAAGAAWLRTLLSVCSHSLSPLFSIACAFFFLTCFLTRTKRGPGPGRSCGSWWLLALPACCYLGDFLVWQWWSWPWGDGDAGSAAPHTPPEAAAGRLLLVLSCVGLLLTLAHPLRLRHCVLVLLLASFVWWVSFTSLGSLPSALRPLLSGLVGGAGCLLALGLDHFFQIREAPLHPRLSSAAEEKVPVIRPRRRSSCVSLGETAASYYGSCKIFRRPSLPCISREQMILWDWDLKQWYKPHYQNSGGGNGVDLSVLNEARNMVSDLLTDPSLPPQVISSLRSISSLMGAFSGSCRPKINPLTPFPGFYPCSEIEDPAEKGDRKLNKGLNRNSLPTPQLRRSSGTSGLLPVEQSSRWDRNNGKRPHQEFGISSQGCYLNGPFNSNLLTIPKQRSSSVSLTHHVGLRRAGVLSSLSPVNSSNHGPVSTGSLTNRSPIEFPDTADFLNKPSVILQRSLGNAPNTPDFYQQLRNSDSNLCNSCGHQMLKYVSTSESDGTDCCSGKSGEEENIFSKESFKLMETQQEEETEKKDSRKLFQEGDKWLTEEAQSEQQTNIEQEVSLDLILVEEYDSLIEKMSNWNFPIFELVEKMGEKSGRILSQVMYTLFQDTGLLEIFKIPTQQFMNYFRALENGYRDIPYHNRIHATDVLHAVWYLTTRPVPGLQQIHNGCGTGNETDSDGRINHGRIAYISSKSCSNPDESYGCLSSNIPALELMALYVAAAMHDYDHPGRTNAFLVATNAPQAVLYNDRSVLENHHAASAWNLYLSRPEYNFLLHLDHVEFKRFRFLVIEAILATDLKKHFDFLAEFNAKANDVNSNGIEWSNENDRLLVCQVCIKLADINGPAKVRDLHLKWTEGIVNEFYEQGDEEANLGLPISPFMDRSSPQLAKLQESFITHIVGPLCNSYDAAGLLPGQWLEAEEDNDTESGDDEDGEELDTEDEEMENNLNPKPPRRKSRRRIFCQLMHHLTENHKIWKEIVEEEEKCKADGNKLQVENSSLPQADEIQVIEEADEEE
Chain of Dual specificity calcium/calmodulin-dependent 3',5'-cyclic nucleotide phosphodiesterase 1B (Q01064 whole entry): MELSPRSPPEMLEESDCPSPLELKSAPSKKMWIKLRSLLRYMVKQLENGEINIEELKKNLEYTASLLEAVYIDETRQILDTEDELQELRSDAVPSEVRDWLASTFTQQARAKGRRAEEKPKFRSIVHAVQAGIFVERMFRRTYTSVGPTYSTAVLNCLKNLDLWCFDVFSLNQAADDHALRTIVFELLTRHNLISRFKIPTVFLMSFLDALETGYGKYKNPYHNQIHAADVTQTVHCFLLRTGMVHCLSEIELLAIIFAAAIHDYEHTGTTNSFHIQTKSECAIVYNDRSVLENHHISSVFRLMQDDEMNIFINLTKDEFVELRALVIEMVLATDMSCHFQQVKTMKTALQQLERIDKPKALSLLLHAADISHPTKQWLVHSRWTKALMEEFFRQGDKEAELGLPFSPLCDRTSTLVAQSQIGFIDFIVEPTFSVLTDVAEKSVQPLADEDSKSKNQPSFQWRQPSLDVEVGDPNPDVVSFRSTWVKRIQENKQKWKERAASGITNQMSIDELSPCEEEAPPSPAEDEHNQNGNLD
Chain of CYP3A4 (P08684 whole entry): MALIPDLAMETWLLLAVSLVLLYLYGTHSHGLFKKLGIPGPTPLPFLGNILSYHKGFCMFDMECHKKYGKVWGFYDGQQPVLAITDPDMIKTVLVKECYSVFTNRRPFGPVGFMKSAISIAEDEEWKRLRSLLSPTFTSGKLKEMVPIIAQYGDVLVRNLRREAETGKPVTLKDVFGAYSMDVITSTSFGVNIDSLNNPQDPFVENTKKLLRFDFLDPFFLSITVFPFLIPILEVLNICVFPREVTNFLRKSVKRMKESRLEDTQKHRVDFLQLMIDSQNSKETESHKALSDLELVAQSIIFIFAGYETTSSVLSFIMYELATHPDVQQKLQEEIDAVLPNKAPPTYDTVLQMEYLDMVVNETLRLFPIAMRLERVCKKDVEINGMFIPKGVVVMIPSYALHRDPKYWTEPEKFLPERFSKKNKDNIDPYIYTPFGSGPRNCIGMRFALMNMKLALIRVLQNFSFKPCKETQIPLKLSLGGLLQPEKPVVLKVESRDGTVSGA
Chain of Dual specificity calcium/calmodulin-dependent 3',5'-cyclic nucleotide phosphodiesterase 1A (P54750 whole entry): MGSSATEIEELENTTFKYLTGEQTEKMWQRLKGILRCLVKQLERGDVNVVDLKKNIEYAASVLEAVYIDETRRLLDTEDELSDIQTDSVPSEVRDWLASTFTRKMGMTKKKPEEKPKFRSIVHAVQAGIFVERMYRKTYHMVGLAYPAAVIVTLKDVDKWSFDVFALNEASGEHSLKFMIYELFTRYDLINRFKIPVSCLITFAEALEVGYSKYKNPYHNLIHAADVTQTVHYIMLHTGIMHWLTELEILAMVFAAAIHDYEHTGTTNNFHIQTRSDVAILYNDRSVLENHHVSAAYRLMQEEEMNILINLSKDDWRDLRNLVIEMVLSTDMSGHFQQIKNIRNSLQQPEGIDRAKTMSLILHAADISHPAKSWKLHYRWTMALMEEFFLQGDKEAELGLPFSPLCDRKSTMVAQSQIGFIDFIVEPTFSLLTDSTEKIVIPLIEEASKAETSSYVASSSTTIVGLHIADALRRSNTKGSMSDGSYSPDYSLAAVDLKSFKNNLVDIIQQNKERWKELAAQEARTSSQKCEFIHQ
Chain of CYP2D6 (P10635 whole entry): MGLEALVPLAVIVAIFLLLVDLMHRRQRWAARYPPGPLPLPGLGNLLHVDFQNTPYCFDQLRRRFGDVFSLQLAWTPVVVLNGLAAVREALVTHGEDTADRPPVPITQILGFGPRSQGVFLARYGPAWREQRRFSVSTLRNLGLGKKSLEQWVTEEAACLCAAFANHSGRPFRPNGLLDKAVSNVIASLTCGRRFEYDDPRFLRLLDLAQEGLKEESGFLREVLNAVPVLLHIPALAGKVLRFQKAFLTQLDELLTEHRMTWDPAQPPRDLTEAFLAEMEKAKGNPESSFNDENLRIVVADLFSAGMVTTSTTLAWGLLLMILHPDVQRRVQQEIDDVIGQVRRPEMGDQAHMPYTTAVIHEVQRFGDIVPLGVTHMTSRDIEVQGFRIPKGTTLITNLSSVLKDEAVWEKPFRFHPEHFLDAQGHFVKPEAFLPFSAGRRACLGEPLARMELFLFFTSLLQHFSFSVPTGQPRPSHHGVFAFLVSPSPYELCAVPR
Chain of CYP2C9 (P11712 whole entry): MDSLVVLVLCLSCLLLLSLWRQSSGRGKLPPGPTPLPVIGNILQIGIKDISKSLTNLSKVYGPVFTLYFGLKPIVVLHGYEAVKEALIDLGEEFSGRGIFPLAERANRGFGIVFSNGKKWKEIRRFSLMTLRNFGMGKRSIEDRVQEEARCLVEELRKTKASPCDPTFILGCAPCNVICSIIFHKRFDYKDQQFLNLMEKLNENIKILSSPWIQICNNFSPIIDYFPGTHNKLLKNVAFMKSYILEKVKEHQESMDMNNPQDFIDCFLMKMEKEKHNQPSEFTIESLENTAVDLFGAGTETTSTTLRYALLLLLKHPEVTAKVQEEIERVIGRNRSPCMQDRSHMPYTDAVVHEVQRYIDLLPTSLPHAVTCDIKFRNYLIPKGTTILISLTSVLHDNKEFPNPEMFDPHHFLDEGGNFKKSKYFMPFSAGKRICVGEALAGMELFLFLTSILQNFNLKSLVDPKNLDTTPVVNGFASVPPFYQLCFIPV

CCCOCCn1c(=O)nc(NC2CCC(O)CC2)c2nnc(-c3ccc(OC)nc3)cc21 (configuration not stated)
IC50 [1]: 440 nM
IC50 [2]: 5600 nM
IC50 [3]: > 2000 nM
remaining at 1 h [4]: 72%
IC50 [5]: > 2000 nM
bioavailability [6]: 85%
Vd [7]: 0.6 L/kg
Ratio IC50 [8]: 741
IC50 [9]: > 2000 nM
Vd [10]: 0.3 L/kg
IC50 [11]: > 2000 nM
inhibition at 3 µM [12]: 5%
IC50 [13]: > 2000 nM
IC50 [14]: > 2000 nM
IC50 [15]: > 2000 nM
IC50 [16]: > 2000 nM
IC50 [17]: > 2000 nM
clearance [18]: 2.4 mL/min/kg
IC50 [19]: > 2000 nM
IC50 [20]: > 2000 nM
inhibition at 3 µM [21]: 9%
IC50 [22]: > 2000 nM
Vdu [23]: 4.8 L/kg
IC50 [24]: > 2000 nM
clearance [25]: 1.6 mL/min/kg
IC50 [26]: 0.02 nM
Activity [27]: 20 mmHg
Ratio IC50 [28]: 108
solubility [29]: > 100 µM
inhibition at 3 µM [30]: 23%
IC50 [31]: > 2000 nM
IC50 [32]: > 2000 nM
